Screening results deposited in PubChem BioAssay by Broad Institute.
An excerpt weighted towards active compounds, which were near 3.8% of everything screened.
SIRT5 inh = SIRT5 desuccinylase inhibitors, primary screen, biochemical, fluorescence imaging, single point, set 5 | NAD-dependent protein deacylase sirtuin-5, mitochondrial (Homo sapiens), Q9NXA8 | Purified SirT5, succinyl-peptide AMC, trypsin-coupled fluorescence | inhibition, % at 15 µM | 1.1% of 330,000 active | AID 652115, 2013; in the data active = inhibition above about 15%; inconclusive = no clear call, values can overlap the other calls
FGF22 binding = binders of human FGF22 protein, primary screen, FGF22 synaptogenesis inhibitor project, biophysical, thermal shift, single point | Fibroblast growth factor 22 (Homo sapiens), Q9HCT0 | recombinant FGF22 thermal shift, SYPRO orange fluorescence; percent of sucrose octasulfate shift, DMSO zero | activity (Tm shift, normalised), % at 9.99 µM | 1.5% of 340,000 active | AID 651658, 2012;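 active = mean Tm shift, scaled 0 neutral to 100 positive control, at about 1.3% or above, every replicate too, limit read from the data; inconclusive = no clear call, values can overlap the other calls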
Target sequence (Q9HCT0 whole entry, looked up): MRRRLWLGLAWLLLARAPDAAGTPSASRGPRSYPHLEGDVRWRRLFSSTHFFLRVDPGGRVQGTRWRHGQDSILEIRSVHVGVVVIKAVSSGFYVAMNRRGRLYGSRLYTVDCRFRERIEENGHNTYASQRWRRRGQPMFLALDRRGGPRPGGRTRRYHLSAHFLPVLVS
ARNT-TACC3 inh = disruptors of ARNT/TACC3 protein interaction, primary screen, biochemical, AlphaScreen, single concentration | AlphaScreen His-ARNT PAS-B/GST-TACC3 binding, luminescence; TACC3 fragment carries E629A point mutation | inhibition, % at 9.99 µM | 0.66% of 390,000 active | AID 623870, 2012;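 active = mean inhibition of replicates at least 50% and at least half of replicates each reaching 50%; inconclusive = half or more replicates reach 50% but mean below 50%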;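 note: 0% = complete ARNT plus TACC3 wells and 100% = ARNT alone without TACC3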
DENV2 CPE = inhibitors of DENV2 cytopathic effect, primary screen, cell-based, plate reader, single concentration. DENV2-infected cells, cytopathic effect rescue. CPE inhibition, % at 9.99 µM. 1.7% of 350,000 active. AID 651640, 2012; in the data active = CPE inhibition above about 20%, passing the limit was not always enough; inconclusive = no clear call, values can overlap the other calls; tested in BHK-21 cells;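 note: 0% = median of neutral control wells and 100% = median of positive control wells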
XiGFP reactiv = activators of inactive X chromosome reactivation, primary screen, imaging, XiGFP fibroblasts, GFP high-content imaging, set 2. activation, % at 7.58 µM. XiGFP mouse fibroblasts, % GFP-positive cells imaging, 3 d; cells co-treated with 5-aza-dC sensitizer; scaled so ellipticine positive control = 100%. 0.055% of 360,000 active;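 active = mean normalized replicate activation at least 10% and every replicate at or above 10%; inconclusive = only one of the two criteria met; inactive = mean below 10% and not all replicates reach 10%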;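 note: 0% = median of on-plate neutral control wells and 100% = ellipticine 6 µM median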
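Material: XiGFP fibroblasts, SV40-immortalized. Buffer or medium: DMEM plus 5-aza-dC sensitizer. Compound: single concentration per compound, delivered by pin transfer. Times: 3 days compound exposure. Controls: ellipticine 6 µM.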
FN deposition inh = inhibitors of fibronectin matrix deposition, primary screen, AH1F cells, Alexa488-fibronectin fluorescence, plate reader | AH1F fibroblasts, overnight | inhibition, % at 12.6 µM | 0.086% of 350,000 active | AID 743247, 2014;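 active = mean inhibition across replicates of 30% or more, regardless of how many single replicates reach that level; inconclusive = mean under 30% yet at least half of replicates reach 30%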;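 note: positive control wells lacked labelled fibronectin entirely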
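Material – AH1F fibroblast monolayer, labelled fibronectin deposition · Reagent – labelled fibronectin 24 nM · Timing – 1 h adhesion, overnight exposure · Measured by – fluorescence at 485 nm excitation, 525 nm emission · Read-out – inhibition of fibronectin deposition signal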
* marks the source's active call; other numbers are inactive results; ? = inconclusive; / = no result shown; ! = not confirmed by another sample.

SMILES	SIRT5 inh	FGF22 binding	ARNT-TACC3 inh	DENV2 CPE	XiGFP reactiv	FN deposition inh
CN1CCN(c2ccc(CNC(=O)C3Cc4c(-c5ccc(Cl)cc5)ccnc4O3)cc2)CC1 (stereo not given)	/	43*	/	?	0	-1
CCCC(=O)Nc1ccc2c(c1)OC[C@H](C)N(Cc1ccccc1)C[C@H](C)[C@H](OC)CN(C)C2=O	2	0	1	-3	0	-5
Cc1nc(C(F)(F)F)ccc1C(=O)N1CCC1(C)C(=O)NCc1ccc(Cl)cc1 (stereo not given)	-1	0	/	69*	1	-2
Cc1ccc(S(=O)(=O)NNC(=O)C2CCCCC2)cc1	-3	0	2	7	0	3
CON(C)C(=O)[C@H]1C[C@@H]2[C@H](C[C@@H](c3ccccc3)[C@H]1C)N(c1ccc(F)cc1)C(=O)N2CCCOc1ccccc1	/	42	/	-6	0	-1
CO[C@H]1CN(C)C(=O)c2cc(NC(=O)c3ccc4c(c3)OCO4)ccc2OC[C@H](C)N(CC2CC2)C[C@H]1C	0	0	-6	2	0	/
O=S(=O)(c1cccs1)N1CCCCN2[C@H](CO)[C@H](c3ccc(C4=CCCC4)cc3)[C@@H]2C1	2	0	3	46*	0	/
CCCc1cn(CC[C@@H]2CC[C@H](NC(=O)CCN3CCCCC3)[C@@H](CO)O2)nn1	4	0	-17	-3	1	4
C[C@@H]1CN([C@@H](C)CO)C(=O)c2cc(C#CC3CCCC3)cnc2O[C@@H]1CN(C)C(=O)Cc1ccccn1	3	0	3	12	0	/
FC(F)(F)c1ccccc1CN1[C@@H]2CNC[C@H]1C2c1ccc(-c2ccncc2)cc1 (stereo not given in full)	/	0	/	4	0	-6
CC(C)NC(=O)Nc1ccc2c(c1)C(=O)N([C@@H](C)CO)C[C@H](C)[C@@H](CN(C)Cc1ccccc1)OCCCC[C@H](C)O2	-5	0	-1	11	0	0
C/C=C/c1cnc2c(c1)C(=O)N([C@H](C)CO)C[C@H](C)[C@@H](CN(C)C(=O)Nc1c(C)noc1C)O2	8	0	-2	0	1	/
C[C@@H]1CCCCO[C@@H](CN(C)C(=O)Nc2ccc(F)cc2)[C@@H](C)CN([C@H](C)CO)C(=O)c2cc(NS(=O)(=O)c3ccccc3)ccc2O1	-1	0	-8	31*	0	/
NC(=O)c1cccc(-c2csc(C(O)c3cccc(Cl)c3)n2)c1 (stereo not given)	/	0	/	4	0	2
COc1ccc(NC(=O)N(C)C[C@H]2Oc3ccc(NC(=O)CCN4CCOCC4)cc3C(=O)N([C@H](C)CO)C[C@@H]2C)cc1	4	1	21	52*!	0	-3
Cc1noc(C)c1NC(=O)Nc1ccc2c(c1)CC(=O)N([C@H](C)CO)C[C@H](C)[C@@H](CN(C)C(=O)Nc1ccccc1)O2	3	0	-9	7	0	/
O=C(Nc1ccccc1F)c1cnccn1	-12	42	22	6	0	6
COC1OC(c2ccccc2)=C(c2ccc(C(N)=O)cc2)c2ccc(F)cc21 (stereo not given)	36*	0	/	0	0	-6
CC(=O)N(C)C[C@H]1Oc2ccc(N)cc2CC(=O)N(C)C[C@@H]1C	/	/	/	/	0	2
C[C@@H]1CN([C@@H](C)CO)C(=O)c2cccc(NS(=O)(=O)c3cn(C)cn3)c2O[C@@H]1CN(C)S(=O)(=O)c1cn(C)cn1	0	0	-8	27*	0	/
Cc1noc(C)c1NC(=O)Nc1ccc2c(c1)C(=O)N([C@@H](C)CO)C[C@H](C)[C@@H](CN(C)S(C)(=O)=O)OCCCC[C@@H](C)O2	3	0	-6	5	0	/
